Measured values collected from several papers.
Compare with care: the assays were run in different laboratories.
Target: Homeodomain-interacting protein kinase 2 (HIPK2, Homo sapiens, UniProt Q9H2X6)

| Structure (SMILES) | observed | mode | method | concentration | endpoint | value |
| --- | --- | --- | --- | --- | --- | --- |
| O=C(O)c1ccc2c(c1)nc(Nc1ccccc1Cl)c1ncncc12 | enzyme activity | inhibitor | radiometric | 1 µM | remaining activity | 3% |
| CN(c1ncccc1CNc1nc(Nc2ccc3c(c2)CC(=O)N3)ncc1C(F)(F)F)S(C)(=O)=O | enzyme activity | inhibitor |  | 1 µM | inhibition | 85.7% |
| NS(=O)(=O)c1cc(NC(=O)Cc2ccccc2)ccc1Oc1cccc(Cl)c1 | cell-free assay |  | competition with immobilised ligand | 1 µM | remaining binding | 62% |
| COc1cc2ncnc(Nc3ccc(Oc4ccccc4)cc3C)c2cc1OC | enzyme activity | inhibitor |  | 1 µM | inhibition | 3% |
| CCN(CC)CCNC(=O)c1c(C)[nH]c(/C=C2\C(=O)Nc3ccc(F)cc32)c1C | enzyme activity | inhibitor |  | 0.3 µM | inhibition | 20% |
| N#CCCc1ccc2c(c1)-c1[nH]c3ccc([N+](=O)[O-])cc3c1CC(=O)N2 | cell-free assay |  |  | 0.5 µM | remaining signal | 106% |
| O=C(O)c1ccc2c(c1)nc(NCCc1cccc(F)c1)c1ccncc12 | enzyme activity | inhibitor | radiometric | 1 µM | remaining activity | 4% |
| CCCCN(CCCC)C(=O)CN1C[C@H](c2cc(OC)c3c(c2)OCO3)[C@@H](C(=O)O)[C@@H]1CC(C)(C)CCC | cell-free assay |  | competition with immobilised ligand | 1 µM | remaining binding | 82.3% |
| COc1cc(-c2cc(-c3ccc(N4CCNCC4)cc3)cnc2C)cc(OC)c1OC | enzyme activity | inhibitor |  | 0.1 µM | inhibition | 1% |
| Cc1ccc(Nc2nccc(N(C)c3ccc4c(C)n(C)nc4c3)n2)cc1S(N)(=O)=O | enzyme activity | inhibitor |  | 10 µM | inhibition | 21% |
| COc1ccc2c(c1)O[C@H](c1ccc(OC)c(OC)c1)C[C@@H]2NC(=O)C1(c2ccc3c(c2)OC(F)(F)O3)CC1 | cell-free assay |  | competition with immobilised ligand | 1 µM | remaining binding | 98% |
| O=C(O)c1ccc2c(c1)nc(Nc1ccccc1)c1ccncc12 | enzyme activity | inhibitor | radiometric | 1 µM | remaining activity | 10% |
| CC/C(=N\NC(=O)NCc1cccc(O)c1)c1ccc(O)c(C)c1O | enzyme activity | inhibitor |  | 0.1 µM | inhibition | 2.1% |
| O=C(O)c1ccc2c(c1)nc(Nc1ccc(F)c(Cl)c1)c1ncncc12 | enzyme activity | inhibitor | radiometric | 1 µM | remaining activity | 2% |
| COc1cc(/C=C/C(=O)CC(=O)/C=C/c2ccc(O)c(OC)c2)ccc1O | enzyme activity | inhibitor |  | 1 µM | activity vs control | 54% |
| Nc1ncnc2occ(-c3ccc(NC(=O)Nc4cc(C(F)(F)F)ccc4F)cc3)c12 | cell-free assay | inhibitor |  | 20 µM | remaining signal | 0.05% |
| CN([C@@H]1CCc2c(CC(=O)O)c3ccccc3n2C1)S(=O)(=O)c1ccc(F)cc1 | cell-free assay |  | competition with immobilised ligand | 1 µM | remaining binding | 100% |
| COc1cccc(CCNc2nc3cc(C(=O)O)ccc3c3cncnc23)c1 | enzyme activity | inhibitor | radiometric | 1 µM | remaining activity | 22% |
| N#Cc1ccc(Nc2ccc3[nH]c(=O)[nH]c3c2)c(Cl)c1 | cell-free assay |  | competition with immobilised ligand | 1 µM | remaining binding | 100% |
| O=C(O)c1ccc2c(c1)nc(NCc1ccccc1)c1ncncc12 | enzyme activity | inhibitor | radiometric | 1 µM | remaining activity | 39% |
| CNC(=O)Nc1ccc2c(c1)CC[C@@]21OC(=O)N(CC(=O)N(Cc2ccc(F)cc2)[C@@H](C)C(F)(F)F)C1=O | cell-free assay |  | competition with immobilised ligand | 1 µM | remaining binding | 95% |
| O=C1NC(=O)c2cc(Nc3ccc(F)cc3)c(Nc3ccc(F)cc3)cc21 | cell-free assay |  |  | 0.5 µM | remaining signal | 96.6% |
| O=C(O)c1ccc2c(c1)nc(NCCc1cccc(Cl)c1)c1ccncc12 | enzyme activity | inhibitor | radiometric | 1 µM | remaining activity | 20% |
| CN1CCN(c2cnc3c(C4CCN(C(=O)c5ccc(OC(F)(F)F)cc5N)CC4)ncnc3c2)CC1 | cell-free assay |  | competition with immobilised ligand | 1 µM | remaining binding | 100% |
| Cc1ccc(NC(=O)c2ccc(C)c(C(F)(F)F)c2)cc1C#Cc1nn(C2CCC(O)CC2)c2ncnc(N)c12 (stereo not drawn) | cell-free assay |  |  | 10 µM | remaining signal | 99% |
| C[C@H](c1cccc(C#N)c1)n1cc(Cl)cc(C(N)=O)c1=N | cell-free assay |  | competition with immobilised ligand | 1 µM | remaining binding | 100% |
| COc1cccc(CCNc2nc3cc(C(=O)O)ccc3c3cnccc23)c1 | enzyme activity | inhibitor | radiometric | 1 µM | remaining activity | 10% |
